Laboratory results taken from ChEMBL document CHEMBL3259788, “Influence of the alkylsulfonylamino substituent located at the 6-position of 2,2-dimethylchromans structurally related to cromakalim: from potassium channel openers to calcium entry blockers?” (Eur J Med Chem, 2014).
Calls of active or inactive are those of the source. No cut-off for these calls is given here.

What was measured:
[1] = Inhibition of glucose-induced insulin secretion in rat pancreatic islets assessed as residual insulin release level at 10 uM preincubated for 30 mins measured after 90 mins radioimmunology analysis; assay type: functional
How it was run: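 Batches of 10 rat islets preincubated 30 min at 37 °C in bicarbonate salt medium with 2.8 mM glucose and 0.5% albumin, gassed O2/CO2 (95/5). Then incubated 90 min at 37 °C with 16.7 mM glucose plus drug. Insulin measured by radioimmunoassay against a rat insulin standard and expressed as % of drug-free 16.7 mM glucose control. Mean ± SEM (n).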

[2] = test system: Thoracic aorta; experiment: Myorelaxant activity in endothelium-free rat thoracic aorta assessed as inhibition of 30 mM of KCl-induced contraction; assay type: functional, tissue-based
How it was run: (§1)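 Transverse thoracic aorta rings (3–4 mm), cleaned of fat and connective tissue and equilibrated 60 min, recorded isometrically by force transducer. Contraction induced with 30 or 80 mM KCl. After tension stabilized, drug added cumulatively up to maximal relaxation or 300 µM. Glibenclamide at 1 or 10 µM present throughout where stated. EC50 is the concentration giving 50% inhibition of the KCl plateau, from concentration-response curves. Mean ± SEM (n).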

[3] = test system: Thoracic aorta; experiment: Myorelaxant activity in endothelium-free rat thoracic aorta assessed as inhibition of 30 mM of KCl-induced contraction in presence of 1 uM of KATP channel blocker glibenclamide; assay type: functional, tissue-based; how it was run: as §1
[4] = test system: Thoracic aorta; experiment: Myorelaxant activity in endothelium-free rat thoracic aorta assessed as inhibition of 30 mM of KCl-induced contraction in presence of 10 uM of KATP channel blocker glibenclamide; assay type: functional, tissue-based; how it was run: as §1
[5] = test system: Thoracic aorta; experiment: Myorelaxant activity in endothelium-free rat thoracic aorta assessed as inhibition of 80 mM of KCl-induced contraction; assay type: functional, tissue-based; how it was run: as §1
[6] = test system: Thoracic aorta; experiment: Effect on 86Rb fractional flow rate in endothelium-free rat thoracic aorta at 25 to 100 uM; assay type: functional, tissue-based
How it was run: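 Prelabelled 86Rb (42K substitute) efflux: pairs of 2 mm aortic rings preincubated 30 min at 37 °C in bicarbonate salt solution gassed O2/CO2 (95/5), loaded 60 min with 86Rb, washed, then perifused at 1.0 mL/min with 30 mM K+ medium throughout. Effluent collected per min from 31st to 90th min. Fractional outflow rate (% of instantaneous ring content per min) from scintillation counts.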

[7] = test system: Thoracic aorta; experiment: Inhibition of 80 mM of KCl-induced Ca2+ outflow in endothelium-free rat thoracic aorta assessed 45Ca outflow per min at 30 uM (reference value: 6.06 +/- 0.36%); assay type: functional; set-up: scale not given: the % may be the effect or the level left
[8] = test system: Thoracic aorta; experiment: Ratio of EC50 for myorelaxant activity in endothelium-free rat thoracic aorta presence of 1 uM of KATP channel blocker glibenclamide to EC50 for myorelaxant activity in endothelium-free rat thoracic aorta absence of KATP channel blocker glibenclamide; assay type: functional; how it was run: as §1
[9] = test system: Thoracic aorta; experiment: Ratio of EC50 for myorelaxant activity in endothelium-free rat thoracic aorta presence of 10 uM of KATP channel blocker glibenclamide to EC50 for myorelaxant activity in endothelium-free rat thoracic aorta absence of KATP channel blocker glibenclamide; assay type: functional; how it was run: as §1

EC50 [2] [µM] | Structure (SMILES) | Activity [1] [%] | further results
9.8 | CC1(C)CC(NC(=S)Nc2cccc(Cl)c2)c2cc(NS(C)(=O)=O)ccc2O1 (centres undefined) | 69.2 | inhibition [2]: Dose-dependent effect; EC50 [3]: 16.6 µM; EC50 [4]: 15.7 µM; EC50 [5]: 16.8 µM; Activity [6]: inactive; Activity [7]: 3.68%
9.8 | CC1(C)CC(NC(=S)Nc2cccc(C#N)c2)c2cc(NS(C)(=O)=O)ccc2O1 (centres undefined) | 91.7 | 
0.13 | CC1(C)Oc2ccc(C#N)cc2C(N2CCCC2=O)C1O (racemic) [CROMAKALIM] | 94.4 | EC50 [3]: 2.5 µM; inhibition [3]: Dose-dependent effect; EC50 [4]: 28.8 µM; inhibition [4]: Dose-dependent effect; EC50 [5]: 138 µM; Ratio EC50 [8]: 10; Ratio EC50 [9]: 130
17.2 | CCS(=O)(=O)Nc1ccc2c(c1)C(NC(=O)Nc1cccc(Cl)c1)CC(C)(C)O2 (centres undefined) | 72.1 | 
> 10 | CCS(=O)(=O)Nc1ccc2c(c1)C(NC(=O)Nc1ccc(Cl)cc1)CC(C)(C)O2 (centres undefined) | 78.1 | 
19.8 | CC1(C)CC(NC(=O)Nc2ccc(C#N)cc2)c2cc(NS(C)(=O)=O)ccc2O1 (centres undefined) | 81.6 | 
11.6 | CC1(C)CC(NC(=S)Nc2ccc(C#N)cc2)c2cc(NS(C)(=O)=O)ccc2O1 (centres undefined) | 81.7 | 
5.1 | CCS(=O)(=O)Nc1ccc2c(c1)C(NC(=S)Nc1ccc(Cl)cc1)CC(C)(C)O2 (centres undefined) | 49.1 | 

More lines, now with the values behind:

Structure (SMILES) | EC50 [2] [µM] | Activity [1] [%] | further results
CC1(C)CC(NC(=S)Nc2ccc(Cl)cc2)c2cc(NS(C)(=O)=O)ccc2O1 (centres undefined) | 11.6 | 63.9 | 
CCS(=O)(=O)Nc1ccc2c(c1)C(NC(=S)Nc1cccc(C#N)c1)CC(C)(C)O2 (centres undefined) | 12.1 | 64.7 | 
CCS(=O)(=O)Nc1ccc2c(c1)C(NC(=O)Nc1ccc(C#N)cc1)CC(C)(C)O2 (centres undefined) | 11.8 | 73.6 | 
CC1(C)CC(NC(=O)Nc2cccc(Cl)c2)c2cc(NS(C)(=O)=O)ccc2O1 (centres undefined) | 15.2 | 94.5 | 
CC1=Nc2ccc(Cl)cc2S(=O)(=O)N1 [DIAZOXIDE] | 26.1 | 80.8 | inhibition [3]: Dose-dependent effect; inhibition [4]: Dose-dependent effect; EC50 [5]: > 300 µM; Ratio EC50 [8]: 4.4; Ratio EC50 [9]: 8
COc1ccc(CCN(C)CCCC(C#N)(c2ccc(OC)c(OC)c2)C(C)C)cc1OC (centres undefined) [VERAPAMIL] | 0.031 |  | inhibition [2]: Dose-dependent effect; EC50 [3]: 0.038 µM; EC50 [4]: 0.035 µM; EC50 [5]: 0.052 µM
CCS(=O)(=O)Nc1ccc2c(c1)C(NC(=S)Nc1ccc(C#N)cc1)CC(C)(C)O2 (centres undefined) | 12 | 57.9 | 
CC1(C)CC(NC(=O)Nc2cccc(C#N)c2)c2cc(NS(C)(=O)=O)ccc2O1 (centres undefined) | 9.3 | 84.4 | 
CCS(=O)(=O)Nc1ccc2c(c1)C(NC(=S)Nc1cccc(Cl)c1)CC(C)(C)O2 (centres undefined) | 9.8 | 54.3 | 
CC1(C)CC(NC(=O)Nc2ccc(Cl)cc2)c2cc(NS(C)(=O)=O)ccc2O1 (centres undefined) | > 30 | 88.5 | 
CCS(=O)(=O)Nc1ccc2c(c1)C(NC(=O)Nc1cccc(C#N)c1)CC(C)(C)O2 (centres undefined) | 9.5 | 75.6 | 
